Results as given in publication PMC8204328 (ACS Pharmacology & Translational Science, 2021).

Legend:
lean wild-type mice = experiment: Upper GI motility; assay type: in vivo, mouse
In short: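 Upper gastrointestinal motility by charcoal transit in lean wild-type mice. The CB1R agonist ACEA is given intraperitoneally at 10 mg/kg, with or without test compound. Test compound is also given without agonist to assess motility alone.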

[1] = tested on: C2C12 mouse muscle myotubes; experiment: Insulin-induced Akt-2 phosphorylation in C2C12 myotubes; assay type: cell-based; details: 100 nM insulin; CP-55940 5 μM
In short: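 Cultured C2C12 mouse muscle myotubes, mock- or βArr2-siRNA-transfected, exposed to 100 nM insulin with or without the CB1R agonist CP-55940 (5 μM) and test compound (100 nM). Akt phosphorylation by Western blot, β-actin loading control, densitometry quantification; each treatment in duplicate cell aliquots.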

[2] = tested on: M384S, I105A and M109A mutant hCB1R; experiment: CP55,940-induced βArr2 recruitment in HEK cells expressing mutant hCB1R; assay type: cell-based, human; details: mutations M384S
[3] = acute oral 3 mg/kg, male wild-type mice; cited from earlier work
hCB1R = hCB1R (Homo sapiens, UniProt P21554); assay type: cell-based
hCB1R, sequence (P21554 whole entry): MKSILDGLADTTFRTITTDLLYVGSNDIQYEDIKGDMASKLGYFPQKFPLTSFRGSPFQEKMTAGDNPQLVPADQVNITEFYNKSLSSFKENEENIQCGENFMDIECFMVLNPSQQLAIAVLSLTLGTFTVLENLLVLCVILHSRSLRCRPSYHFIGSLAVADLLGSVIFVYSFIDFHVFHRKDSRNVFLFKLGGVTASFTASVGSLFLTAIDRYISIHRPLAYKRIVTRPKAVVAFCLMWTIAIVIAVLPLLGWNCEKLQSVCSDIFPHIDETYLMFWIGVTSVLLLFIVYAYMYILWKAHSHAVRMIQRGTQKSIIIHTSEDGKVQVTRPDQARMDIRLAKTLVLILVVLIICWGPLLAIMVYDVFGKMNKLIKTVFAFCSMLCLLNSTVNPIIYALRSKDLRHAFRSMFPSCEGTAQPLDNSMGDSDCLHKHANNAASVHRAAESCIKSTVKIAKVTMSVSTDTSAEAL

mice [4] = experiment: Hyperambulatory activity in drug-naïve mice; assay type: in vivo, mouse; details: single oral 3 mg/kg, βArr2-KO mice and wild-type littermates
mice [5] = experiment: Elevated plus maze test; assay type: in vivo, mouse
In short: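 The elevated plus maze scores anxiety-like behavior in male wild-type mice after acute oral dosing or 28 days of daily oral dosing with test compound or reference antagonist. Mean ± SEM of 4–6 independent experiments.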

CCCCC/C=C\C/C=C\C/C=C\C/C=C\CCCC(=O)NCCCl [ACEA, arachidonoyl chloroethylamine]
inhibition of upper GI motility (lean wild-type mice; 10 mg/kg intraperitoneal, lean wild-type mice): 60% | inhibition of upper GI motility, wild-type versus βArr2-KO mice (lean wild-type mice; ACEA alone): to the same extent

CCCCCCC(C)(C)c1ccc([C@@H]2C[C@H](O)CC[C@H]2CCCO)c(O)c1 [CP-55940]
effect on insulin-induced Akt-2 phosphorylation [1]: significantly inhibited | CP-55940-induced βArr2 recruitment at mutant hCB1R [2]: suppression

CN=C(NS(=O)(=O)c1ccc(Cl)cc1)N1C[C@H](c2ccccc2)C(c2ccc(Cl)cc2)=N1 [ibipinabant]
brain/plasma ratio [3]: 22% | bias (G/βArr) (hCB1R): ≈ 2

Cc1c(C(=O)NN2CCCCC2)nn(-c2ccc(Cl)cc2Cl)c1-c1ccc(Cl)cc1 [rimonabant]
hyperambulatory activity (mice [4]): similar, long-lasting hyperambulatory activity | anxiogenic behavior, elevated plus maze (mice [5]; acute oral, MRI-1891 up to 30 mg/kg, rimonabant 3 mg/kg): highly anxiogenic | anxiogenic behavior, elevated plus maze (mice [5]; chronic 28 days, MRI-1891 1 and 10 mg/kg/day, rimonabant 3 mg/kg/day): induced strong anxiety | anxiogenic response, elevated plus maze (mice [5]; single oral 3 mg/kg, βArr2-KO mice and wild-type littermates): identical, strong anxiogenic responses in both strains | upper GI motility in the absence of CB1R agonist (in vivo inverse agonism) (lean wild-type mice; MRI-1891 3 and 10 mg/kg): similar
